# Assay results from ChEMBL document CHEMBL5149991 (J Med Chem, 2021).
# How the values were obtained:
# [1] = target: Beta-2 adrenergic receptor (Homo sapiens, UniProt P07550); assay: Displacement of [3H]CGP12177 from human beta-2 adrenergic receptor […] in HEK293T cell membrane incubated for 2 hrs by scintillation counting analysis; format: cell membranes
# How it was run: (§1)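 Membranes of transiently transfected HEK293T cells in 25 mM HEPES, 5 mM MgCl2, 1 mM EDTA, 0.01% BSA, pH 7.4. β1 at 2 μg/well, β2 at 4 μg/well, with 0.2 nM [3H]CGP12177. Nonspecific binding with 10 μM CGP12177. IC50 converted to Ki by Cheng–Prusoff.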
# [2] = target: T1, 5-hydroxytryptamine receptor 1A (Homo sapiens, UniProt P08908); assay: Displacement of […] from human 5HT1A stably expressed in HEK293T cell membrane incubated for 2 hrs by scintillation counting analysis; format: cell membranes
# T1 sequence (P08908 whole entry): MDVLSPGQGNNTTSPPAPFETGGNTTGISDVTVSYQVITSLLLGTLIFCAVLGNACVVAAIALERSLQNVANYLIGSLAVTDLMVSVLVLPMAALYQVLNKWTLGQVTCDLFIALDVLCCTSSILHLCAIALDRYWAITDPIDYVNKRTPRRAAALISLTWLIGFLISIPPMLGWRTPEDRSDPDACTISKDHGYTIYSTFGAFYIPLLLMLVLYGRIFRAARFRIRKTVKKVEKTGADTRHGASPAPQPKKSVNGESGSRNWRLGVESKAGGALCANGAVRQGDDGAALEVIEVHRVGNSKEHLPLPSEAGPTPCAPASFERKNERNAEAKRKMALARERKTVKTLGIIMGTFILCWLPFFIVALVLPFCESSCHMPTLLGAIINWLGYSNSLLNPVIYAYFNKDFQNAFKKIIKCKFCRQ
# [3] = target: Beta-1 adrenergic receptor (Homo sapiens, UniProt P08588); assay: Displacement of [3H]CGP12177 from human beta-1 adrenergic receptor […] in HEK293T cell membrane incubated for 2 hrs by scintillation counting analysis; format: cell membranes; how it was run: as §1
# D(1B) dopamine receptor = D(1B) dopamine receptor (Homo sapiens, UniProt P21918); assay: Displacement of [3H]SCH23390 from human D5 receptor stably expressed in HEK293T cells co-expressing luciferase and CEK incubated for 60 mins by scintillation counting analysis; format: cell-based
# D(4) dopamine receptor = target: T2, D(4) dopamine receptor (Homo sapiens, UniProt P21917); assay: Displacement of [3H]N-methylspiperone from human D4.4 receptor stably expressed in HEK293T cells co-expressing ElucN-betaarr2 hD4.4R-ELuc incubated for 60 mins by scintillation counting analysis; format: cell-based
# T2 sequence (P21917 whole entry): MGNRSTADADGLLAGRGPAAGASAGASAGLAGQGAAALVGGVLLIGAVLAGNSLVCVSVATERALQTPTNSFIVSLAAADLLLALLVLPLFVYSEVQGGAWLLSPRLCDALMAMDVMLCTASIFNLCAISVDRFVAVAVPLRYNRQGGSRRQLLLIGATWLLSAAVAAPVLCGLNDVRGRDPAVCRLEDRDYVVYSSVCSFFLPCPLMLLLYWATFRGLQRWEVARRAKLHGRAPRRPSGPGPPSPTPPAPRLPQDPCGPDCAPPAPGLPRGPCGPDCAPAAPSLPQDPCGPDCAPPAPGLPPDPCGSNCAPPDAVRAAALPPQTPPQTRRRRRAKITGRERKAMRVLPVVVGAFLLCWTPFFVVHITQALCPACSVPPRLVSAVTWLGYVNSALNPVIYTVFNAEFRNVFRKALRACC
# D(1A) dopamine receptor = D(1A) dopamine receptor (Homo sapiens, UniProt P21728); assay: Displacement of [3H]SCH23390 from human D1 receptor stably expressed in HEK293T cells co-expressing luciferase and CEK incubated for 60 mins by scintillation counting analysis; format: cell-based
# [4] = target: T3, Muscarinic acetylcholine receptor M1 (Homo sapiens, UniProt P11229); assay: Displacement of [3H]N-methylscopolamine from human muscarinic acetylcholine M1 receptor stably expressed in CHO cells by radioligand competition binding based analysis; format: cell-based
# T3 sequence (P11229 whole entry): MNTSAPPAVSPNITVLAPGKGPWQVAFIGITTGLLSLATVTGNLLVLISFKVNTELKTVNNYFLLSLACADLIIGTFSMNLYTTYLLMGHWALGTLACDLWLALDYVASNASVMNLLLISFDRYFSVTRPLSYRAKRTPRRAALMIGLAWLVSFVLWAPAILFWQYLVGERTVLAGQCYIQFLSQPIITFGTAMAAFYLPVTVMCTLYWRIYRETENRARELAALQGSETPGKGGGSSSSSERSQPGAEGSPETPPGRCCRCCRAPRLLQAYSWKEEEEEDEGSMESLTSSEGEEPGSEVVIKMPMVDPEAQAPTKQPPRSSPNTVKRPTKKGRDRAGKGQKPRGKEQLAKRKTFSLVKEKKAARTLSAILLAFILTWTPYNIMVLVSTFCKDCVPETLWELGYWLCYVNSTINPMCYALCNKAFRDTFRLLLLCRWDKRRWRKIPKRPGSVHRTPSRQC
# How it was run: (§2)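 Whole CHO cells stably expressing hM1–hM5, competed against [3H]N-methylscopolamine. Kd/applied concentrations in nM: M1 0.17/0.2, M2 0.10/0.2, M3 0.12/0.2, M4 0.052/0.1, M5 0.20/0.3.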
# Histamine H2 receptor = Histamine H2 receptor (Cavia porcellus, UniProt P47747); assay: Agonist activity at guinea pig histamine H2 receptor stably transfected in HEK293T cells co-expressing NlucN-mGs/gpH2R-NlucC by mini-G protein recruitment assay; format: functional, cell-based
# D(2) dopamine receptor = D(2) dopamine receptor (Homo sapiens, UniProt P14416); assay: Displacement of [3H]N-methylspiperone from human D2 long receptor stably expressed in HEK293T cells co-expressing luciferase and CEK incubated for 140 mins by radioligand competition binding based assay; format: cell-based
# [5] = target: Muscarinic acetylcholine receptor M3 (Homo sapiens, UniProt P20309); assay: Displacement of [3H]N-methylscopolamine from human muscarinic acetylcholine M3 receptor stably expressed in CHO cells by radioligand competition binding based analysis; format: cell-based; how it was run: as §2
# Sequence of Muscarinic acetylcholine receptor M3 (P20309 whole entry): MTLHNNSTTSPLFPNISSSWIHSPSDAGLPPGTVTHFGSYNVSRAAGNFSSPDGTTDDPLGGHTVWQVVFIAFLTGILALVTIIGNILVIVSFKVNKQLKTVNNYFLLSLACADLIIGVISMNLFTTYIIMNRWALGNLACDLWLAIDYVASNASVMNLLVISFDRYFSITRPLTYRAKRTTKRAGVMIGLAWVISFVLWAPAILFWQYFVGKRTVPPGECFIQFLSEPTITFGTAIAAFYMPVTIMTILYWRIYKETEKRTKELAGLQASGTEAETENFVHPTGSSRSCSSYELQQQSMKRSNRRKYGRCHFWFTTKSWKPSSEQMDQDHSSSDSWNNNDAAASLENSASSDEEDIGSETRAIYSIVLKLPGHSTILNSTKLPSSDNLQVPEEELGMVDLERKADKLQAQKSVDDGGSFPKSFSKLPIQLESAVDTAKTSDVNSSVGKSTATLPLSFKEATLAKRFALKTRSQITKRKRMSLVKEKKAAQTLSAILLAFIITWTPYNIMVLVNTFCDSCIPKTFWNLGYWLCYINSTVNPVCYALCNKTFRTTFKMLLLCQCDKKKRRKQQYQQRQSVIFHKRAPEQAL
# Sequence of Beta-2 adrenergic receptor (P07550 whole entry): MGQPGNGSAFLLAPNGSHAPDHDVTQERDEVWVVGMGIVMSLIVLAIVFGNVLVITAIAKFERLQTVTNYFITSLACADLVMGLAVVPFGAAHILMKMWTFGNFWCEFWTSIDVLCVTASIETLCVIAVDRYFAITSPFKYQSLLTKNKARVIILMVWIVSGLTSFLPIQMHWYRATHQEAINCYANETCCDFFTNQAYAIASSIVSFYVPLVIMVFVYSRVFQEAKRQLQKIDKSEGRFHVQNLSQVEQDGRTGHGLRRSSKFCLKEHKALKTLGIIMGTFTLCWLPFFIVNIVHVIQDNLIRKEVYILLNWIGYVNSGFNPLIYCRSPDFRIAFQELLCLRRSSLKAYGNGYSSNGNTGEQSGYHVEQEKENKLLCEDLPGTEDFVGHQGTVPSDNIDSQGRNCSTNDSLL
# Sequence of D(1A) dopamine receptor (P21728 whole entry): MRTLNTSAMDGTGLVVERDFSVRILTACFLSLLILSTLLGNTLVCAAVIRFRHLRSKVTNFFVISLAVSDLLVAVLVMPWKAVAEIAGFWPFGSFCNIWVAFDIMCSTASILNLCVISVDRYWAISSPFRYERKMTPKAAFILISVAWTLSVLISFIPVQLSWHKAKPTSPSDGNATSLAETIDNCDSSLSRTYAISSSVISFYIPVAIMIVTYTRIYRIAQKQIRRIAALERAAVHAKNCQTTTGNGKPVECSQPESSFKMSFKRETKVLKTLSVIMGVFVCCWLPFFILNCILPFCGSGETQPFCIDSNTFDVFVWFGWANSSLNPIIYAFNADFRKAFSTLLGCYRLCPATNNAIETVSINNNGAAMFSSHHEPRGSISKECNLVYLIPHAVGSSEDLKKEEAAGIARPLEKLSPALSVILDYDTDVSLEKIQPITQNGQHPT
# Sequence of Histamine H2 receptor (P47747 whole entry): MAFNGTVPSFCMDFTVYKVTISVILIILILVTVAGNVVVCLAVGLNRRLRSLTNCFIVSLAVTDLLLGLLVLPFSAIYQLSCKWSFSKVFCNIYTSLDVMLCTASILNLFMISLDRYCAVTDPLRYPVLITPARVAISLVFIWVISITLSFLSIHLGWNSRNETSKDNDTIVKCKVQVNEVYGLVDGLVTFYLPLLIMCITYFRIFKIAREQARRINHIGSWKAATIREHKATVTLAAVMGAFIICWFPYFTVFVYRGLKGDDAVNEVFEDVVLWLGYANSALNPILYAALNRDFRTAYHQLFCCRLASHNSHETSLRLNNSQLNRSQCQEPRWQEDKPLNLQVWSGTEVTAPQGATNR
# Sequence of D(1B) dopamine receptor (P21918 whole entry): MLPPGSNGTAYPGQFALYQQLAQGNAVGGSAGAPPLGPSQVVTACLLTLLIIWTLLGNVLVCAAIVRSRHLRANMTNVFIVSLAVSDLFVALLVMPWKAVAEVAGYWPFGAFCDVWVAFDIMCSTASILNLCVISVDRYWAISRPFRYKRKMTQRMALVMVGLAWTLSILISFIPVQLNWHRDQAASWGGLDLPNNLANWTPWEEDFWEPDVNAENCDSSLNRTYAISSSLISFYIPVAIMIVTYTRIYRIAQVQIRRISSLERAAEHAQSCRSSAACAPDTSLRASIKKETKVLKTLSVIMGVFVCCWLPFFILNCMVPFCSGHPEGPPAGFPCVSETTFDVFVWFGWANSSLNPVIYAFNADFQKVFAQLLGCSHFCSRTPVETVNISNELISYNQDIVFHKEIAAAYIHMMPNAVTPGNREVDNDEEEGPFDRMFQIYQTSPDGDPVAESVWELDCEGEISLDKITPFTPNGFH
# Sequence of Beta-1 adrenergic receptor (P08588 whole entry): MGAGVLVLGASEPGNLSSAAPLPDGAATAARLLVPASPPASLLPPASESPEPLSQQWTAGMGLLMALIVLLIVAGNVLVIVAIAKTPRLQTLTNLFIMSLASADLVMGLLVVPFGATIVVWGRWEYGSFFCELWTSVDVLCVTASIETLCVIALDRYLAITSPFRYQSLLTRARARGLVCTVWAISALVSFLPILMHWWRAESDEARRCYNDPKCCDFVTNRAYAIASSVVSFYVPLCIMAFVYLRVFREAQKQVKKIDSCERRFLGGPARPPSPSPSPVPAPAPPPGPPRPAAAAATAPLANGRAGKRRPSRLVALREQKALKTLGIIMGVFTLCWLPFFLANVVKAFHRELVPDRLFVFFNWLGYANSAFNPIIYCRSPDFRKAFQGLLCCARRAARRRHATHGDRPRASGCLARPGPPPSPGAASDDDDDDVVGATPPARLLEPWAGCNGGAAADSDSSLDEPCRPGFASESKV
# Sequence of D(2) dopamine receptor (P14416 whole entry): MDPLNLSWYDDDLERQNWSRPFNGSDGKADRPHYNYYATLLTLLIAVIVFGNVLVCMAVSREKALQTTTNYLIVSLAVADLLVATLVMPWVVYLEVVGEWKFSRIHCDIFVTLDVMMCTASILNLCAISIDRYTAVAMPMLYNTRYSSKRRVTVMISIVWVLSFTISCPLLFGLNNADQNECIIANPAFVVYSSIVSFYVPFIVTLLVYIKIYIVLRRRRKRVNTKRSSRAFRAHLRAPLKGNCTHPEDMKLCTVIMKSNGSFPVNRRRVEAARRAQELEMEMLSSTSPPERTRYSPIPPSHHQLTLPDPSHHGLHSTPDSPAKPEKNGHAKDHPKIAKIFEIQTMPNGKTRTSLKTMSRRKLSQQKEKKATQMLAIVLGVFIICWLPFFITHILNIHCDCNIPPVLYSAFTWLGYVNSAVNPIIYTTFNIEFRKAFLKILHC
SMILES,Kd [1],pKi [1],Kd [2],pKi [2],Kd [3],pKi [3],Kd (D(1B) dopamine receptor),pKi (D(1B) dopamine receptor),Kd (D(4) dopamine receptor),pKi (D(4) dopamine receptor),Kd (D(1A) dopamine receptor),Ki (D(1A) dopamine receptor),Kd [4],pKi [4],EC50 (Histamine H2 receptor),Ki (D(2) dopamine receptor),Kd [5],pKi [5]
N/C(=N\C(=O)NCc1ccccc1)NCCCc1nnc(N)s1,0.07 nM,4.4,0.08 nM,4.56,0.075 nM,< 4,0.24 nM,4.95,0.078 nM,6.17,0.23 nM,1380 nM,0.17 nM,< 5,2.19 nM,6.31 µM,0.12 nM,< 5
C[C@@H](NC(=O)/N=C(\N)NCCCc1ncn[nH]1)c1ccccc1,0.07 nM,4.45,0.08 nM,4.29,0.075 nM,4.31,0.24 nM,4.62,0.078 nM,5.18,0.23 nM,2190 nM,0.17 nM,< 5,16.2 nM,> 10 µM,0.12 nM,< 5
CCCCCNC(=O)/N=C(\N)NCCCc1sc(N)nc1C,0.07 nM,4.93,0.08 nM,5.18,0.075 nM,4.66,0.24 nM,5.4,0.078 nM,6.96,0.23 nM,257 nM,0.17 nM,< 5,,,0.12 nM,< 5
CCCCCNC(=O)/N=C(\N)NCCCc1nnc(N)s1.O=C(O)C(F)(F)F.O=C(O)C(F)(F)F,0.07 nM,4.2,0.08 nM,4.49,0.075 nM,< 4,0.24 nM,4.46,0.078 nM,5.65,0.23 nM,2450 nM,0.17 nM,< 5,4.37 nM,9.55 µM,0.12 nM,< 5
